Data reported in ChEMBL document CHEMBL1149773, “Synthesis, determination of the lipophilicity, anticancer and antimicrobial properties of some fused 1,2,4-triazole derivatives” (Eur J Med Chem, 2008).
Values after ≈ are worked out from the molar mass of the structure shown.

What was measured:
Staphylococcus aureus [1] = assay: Antimicrobial activity against Staphylococcus aureus ATCC 25923 after 24 hrs by microdilution assay; format: functional; settings: ATCC 25923, 24 h
Pseudomonas aeruginosa [2] = assay: Antimicrobial activity against Pseudomonas aeruginosa ATCC 27853 after 24 hrs by microdilution assay; format: functional; settings: ATCC 27853, 24 h
Aspergillus sp. [3] = assay: Antimicrobial activity against Aspergillus sp. at 100 ug/mL by disc-diffusion method; format: functional; settings: read-out: IZ
Method in brief: (§1)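 Kirby–Bauer disc diffusion: 5 mm paper discs soaked in compound solution in DMSO (100 or 200 µg/mL; reference drugs 200 µg/mL) and laid on inoculated Mueller-Hinton agar (bacteria) or Sabouraud agar (C. albicans, Aspergillus). DMSO discs were the control. Plates ran 24 h at 35 °C. Inhibition zone diameter was scored 0–10 mm R, 11–16 mm I, 17–25 mm S; triplicate.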

Pseudomonas aeruginosa [4] = assay: Antimicrobial activity against Pseudomonas aeruginosa ATCC 27853 at 100 ug/mL by disc-diffusion method; format: functional; settings: read-out: IZ; method in brief: as §1
Staphylococcus aureus [5] = assay: Antimicrobial activity against Staphylococcus aureus ATCC 25923 at 100 ug/mL by disc-diffusion method; format: functional; settings: read-out: IZ; method in brief: as §1
Klebsiella aerogenes [6] = assay: Antimicrobial activity against Enterobacter aerogenes at 100 ug/mL by disc-diffusion method; format: functional; settings: read-out: IZ; method in brief: as §1
Escherichia coli [7] = assay: Antimicrobial activity against Escherichia coli ATCC 25922 at 200 ug/mL by disc-diffusion method; format: functional; settings: read-out: IZ; method in brief: as §1
Streptococcus pyogenes [8] = assay: Antimicrobial activity against Streptococcus pyogenes at 100 ug/mL by disc-diffusion method; format: functional; settings: read-out: IZ; method in brief: as §1
Candida albicans [9] = assay: Antimicrobial activity against Candida albicans ATCC 10231 at 200 ug/mL by disc-diffusion method; format: functional; settings: read-out: IZ; method in brief: as §1
Aspergillus sp. [10] = assay: Antimicrobial activity against Aspergillus sp. at 200 ug/mL by disc-diffusion method; format: functional; settings: read-out: IZ; method in brief: as §1
Streptococcus pyogenes [11] = assay: Antimicrobial activity against Streptococcus pyogenes at 200 ug/mL by disc-diffusion method; format: functional; settings: read-out: IZ; method in brief: as §1
[12] = tested on: Staphylococcus epidermidis; assay: Antimicrobial activity against Staphylococcus epidermidis at 200 ug/mL by disc-diffusion method; format: functional; settings: read-out: IZ; method in brief: as §1
Streptococcus agalactiae [13] = assay: Antimicrobial activity against Streptococcus agalactiae at 200 ug/mL by disc-diffusion method; format: functional; settings: read-out: IZ; method in brief: as §1
Klebsiella aerogenes [14] = assay: Antimicrobial activity against Enterobacter aerogenes at 200 ug/mL by disc-diffusion method; format: functional; settings: read-out: IZ; method in brief: as §1
[15] = Lipophilicity, log kw in methanol aqueous system at pH 3.5; format: physicochemical
Method in brief: (§2)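 RP-HPLC on an octadecyl silica column (150 × 4.6 mm, 5 µm) at 22 ± 1 °C, flow 1.0 mL min⁻¹, UV detection at 254 nm. Mobile phase was methanol, acetonitrile or dioxane with water and 0.01 M phosphate buffer pH 3.5 containing 0.05 M DEA. log k_W was extrapolated to pure water by regression.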

Klebsiella pneumoniae [16] = assay: Antimicrobial activity against Klebsiella pneumoniae at 100 ug/mL by disc-diffusion method; format: functional; settings: read-out: IZ; method in brief: as §1
Pseudomonas aeruginosa [17] = assay: Antimicrobial activity against Pseudomonas aeruginosa ATCC 27853 at 200 ug/mL by disc-diffusion method; format: functional; settings: read-out: IZ; method in brief: as §1
Escherichia coli [18] = assay: Antimicrobial activity against Escherichia coli ATCC 25922 at 100 ug/mL by disc-diffusion method; format: functional; settings: read-out: IZ; method in brief: as §1
[19] = Lipophilicity, log kw in dioxane aqueous system at pH 3.5; format: physicochemical; settings: buffer; method in brief: as §2
Staphylococcus aureus [20] = assay: Antimicrobial activity against Staphylococcus aureus ATCC 25923 at 200 ug/mL by disc-diffusion method; format: functional; settings: read-out: IZ; method in brief: as §1
Klebsiella pneumoniae [21] = assay: Antimicrobial activity against Klebsiella pneumoniae at 200 ug/mL by disc-diffusion method; format: functional; settings: read-out: IZ; method in brief: as §1
Proteus vulgaris [22] = assay: Antimicrobial activity against Proteus vulgaris at 200 ug/mL by disc-diffusion method; format: functional; settings: read-out: IZ; method in brief: as §1
[23] = tested on: Staphylococcus epidermidis; assay: Antimicrobial activity against Staphylococcus epidermidis at 100 ug/mL by disc-diffusion method; format: functional; settings: read-out: IZ; method in brief: as §1
Streptococcus agalactiae [24] = assay: Antimicrobial activity against Streptococcus agalactiae at 100 ug/mL by disc-diffusion method; format: functional; settings: read-out: IZ; method in brief: as §1
Proteus vulgaris [25] = assay: Antimicrobial activity against Proteus vulgaris at 100 ug/mL by disc-diffusion method; format: functional; settings: read-out: IZ; method in brief: as §1
Candida albicans [26] = assay: Antimicrobial activity against Candida albicans ATCC 10231 at 100 ug/mL by disc-diffusion method; format: functional; settings: read-out: IZ; method in brief: as §1
[27] = Lipophilicity, log kw in acetonitrile aqueous system at pH 3.5; format: physicochemical; method in brief: as §2
T47D [28] = assay: Growth inhibition of human T47D cells at 25.3 uM; format: functional; settings: read-out: GI
Method in brief: (§3)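 Vero, LS180, SiHa, T47D or primary HSF cells were seeded at 10^4 cells per mL and preincubated in microtiter plates. Compounds were added at 10 or 50 µg mL⁻¹ (printed µM equivalents depend on the compound) and incubated 72 h. End-point was BrdU labelling read spectrophotometrically on an ELISA reader. Growth inhibition is % versus untreated controls; triplicates.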

[29] = Growth inhibition of african green monkey Vero cells at 25.3 uM; format: cell-based; settings: chlorocebus sabaeus, read-out: GI; method in brief: as §3
[30] = Growth inhibition of human LS180 cells at 126.7 uM; format: functional; settings: read-out: GI; method in brief: as §3
[31] = Antiproliferative activity against human RPMI cells assessed as cell viability at 50 uM by MTT assay; format: functional; settings: read-out: Activity
Method in brief: (§4)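 Log-phase cells, kept in supplemented RPMI 1640 (HSF in DMEM/10% FBS) at 37 °C, 5% CO2, were exposed 24 h to 1, 50 or 100 µM compound from DMSO. They were washed, given 0.5 mg/mL MTT in HEPES buffer pH 7.4 for 45 min at 37 °C, and formazan was dissolved in DMSO and read at 570 nm. Values are % viability versus control from three independent measurements.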

[32] = Antiproliferative activity against human skin fibroblast assessed as cell viability at 1 uM by MTT assay; format: cell-based; settings: human skin fibroblasts, read-out: Activity; method in brief: as §4
[33] = Growth inhibition of human skin fibroblast at 25.3 uM; format: cell-based; settings: human skin fibroblasts, read-out: GI; method in brief: as §3
[34] = Growth inhibition of african green monkey Vero cells at 126.7 uM; format: cell-based; settings: chlorocebus sabaeus, read-out: GI; method in brief: as §3
T47D [35] = assay: Growth inhibition of human T47D cells at 126.7 uM; format: functional; settings: read-out: GI; method in brief: as §3
[36] = Antiproliferative activity against human RPMI cells assessed as cell viability at 100 uM by MTT assay; format: functional; settings: read-out: Activity; method in brief: as §4
HeLa [37] = assay: Antiproliferative activity against human HeLa cells assessed as cell viability at 1 uM by MTT assay; format: functional; settings: read-out: Activity; method in brief: as §4
[38] = Antiproliferative activity against human skin fibroblast assessed as cell viability at 100 uM by MTT assay; format: cell-based; settings: human skin fibroblasts, read-out: Activity
Method in brief: (§5)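 MTT viability assay on primary human skin fibroblasts grown in DMEM with 10% FBS and penicillin/streptomycin. Compounds were dissolved in DMSO and given at 1, 50 or 100 µM for 24 h. Cells were washed in HEPES-buffered medium (pH 7.4) and then given MTT 0.5 mg mL⁻¹ for 45 min at 37 °C. Formazan was dissolved in DMSO and read at 570 nm. Viability is % of control; three independent measurements.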

SiHa [39] = assay: Growth inhibition of human SiHa cells at 126.7 uM; format: functional; settings: read-out: GI; method in brief: as §3
SiHa [40] = assay: Growth inhibition of human SiHa cells at 25.3 uM; format: functional; settings: read-out: GI; method in brief: as §3
HeLa [41] = assay: Antiproliferative activity against human HeLa cells assessed as cell viability at 50 uM by MTT assay; format: functional; settings: read-out: Activity; method in brief: as §4
[42] = Antiproliferative activity against human RPMI cells assessed as cell viability at 1 uM by MTT assay; format: functional; settings: read-out: Activity; method in brief: as §4
[43] = Growth inhibition of human skin fibroblast at 126.7 uM; format: cell-based; settings: human skin fibroblasts, read-out: GI; method in brief: as §3
[44] = Growth inhibition of human LS180 cells at 25.3 uM; format: functional; settings: read-out: GI; method in brief: as §3
[45] = Antiproliferative activity against human skin fibroblast assessed as cell viability at 50 uM by MTT assay; format: cell-based; settings: human skin fibroblasts, read-out: Activity; method in brief: as §5
HeLa [46] = assay: Antiproliferative activity against human HeLa cells assessed as cell viability at 100 uM by MTT assay; format: functional; settings: read-out: Activity; method in brief: as §4

O=C(N[C@H](CO)[C@H](O)c1ccc([N+](=O)[O-])cc1)C(Cl)Cl [CHLORAMPHENICOL]
MIC (Staphylococcus aureus [1]): 12.4 µM (≈ 4.01 µg/mL) | MIC (Pseudomonas aeruginosa [2]): > 387 µM

Clc1ccc(OCc2nnc3n2CCN3c2ccc(Cl)c(Cl)c2)c(Cl)c1
zone of inhibition at 100 µg/mL (Aspergillus sp. [3]): 0 mm | zone of inhibition at 100 µg/mL (Pseudomonas aeruginosa [4]): 11 mm | zone of inhibition at 100 µg/mL (Staphylococcus aureus [5]): 0 mm | zone of inhibition at 100 µg/mL (Klebsiella aerogenes [6]): 0 mm | zone of inhibition at 200 µg/mL (Escherichia coli [7]): 0 mm | zone of inhibition at 100 µg/mL (Streptococcus pyogenes [8]): 0 mm | zone of inhibition at 200 µg/mL (Candida albicans [9]): 0 mm | zone of inhibition at 200 µg/mL (Aspergillus sp. [10]): 0 mm | zone of inhibition at 200 µg/mL (Streptococcus pyogenes [11]): 0 mm | zone of inhibition at 200 µg/mL [12]: 0 mm | zone of inhibition at 200 µg/mL (Streptococcus agalactiae [13]): 0 mm | zone of inhibition at 200 µg/mL (Klebsiella aerogenes [14]): 11 mm | logKw [15]: 6 | zone of inhibition at 100 µg/mL (Klebsiella pneumoniae [16]): 0 mm | zone of inhibition at 200 µg/mL (Pseudomonas aeruginosa [17]): 17 mm | zone of inhibition at 100 µg/mL (Escherichia coli [18]): 0 mm | MIC (Pseudomonas aeruginosa [2]): 36.3 µM (≈ 15.6 µg/mL) | logKw [19]: 4.61 | zone of inhibition at 200 µg/mL (Staphylococcus aureus [20]): 0 mm | zone of inhibition at 200 µg/mL (Klebsiella pneumoniae [21]): 11 mm | zone of inhibition at 200 µg/mL (Proteus vulgaris [22]): 17 mm | zone of inhibition at 100 µg/mL [23]: 0 mm | zone of inhibition at 100 µg/mL (Streptococcus agalactiae [24]): 0 mm | zone of inhibition at 100 µg/mL (Proteus vulgaris [25]): 11 mm | zone of inhibition at 100 µg/mL (Candida albicans [26]): 0 mm | logKw [27]: 3.32

Clc1ccc(N2CCn3c(COc4ccc(Cl)cc4Cl)nnc32)cc1
inhibition of growth at 25.3 µM (T47D [28]): 28% | inhibition at 25.3 µM [29]: 20% | inhibition of growth at 126.7 µM [30]: 54% | viability at 50 µM [31]: 24.4% | viability at 1 µM [32]: 83% | inhibition at 25.3 µM [33]: 7% | inhibition at 126.7 µM [34]: 28% | inhibition of growth at 126.7 µM (T47D [35]): 48% | viability at 100 µM [36]: 24.5% | viability at 1 µM (HeLa [37]): 68.4% | viability at 100 µM [38]: 86.8% | inhibition of growth at 126.7 µM (SiHa [39]): 41% | inhibition of growth at 25.3 µM (SiHa [40]): 35% | logKw [15]: 4.85 | viability at 50 µM (HeLa [41]): 59.9% | viability at 1 µM [42]: 98.4% | inhibition at 126.7 µM [43]: 10% | logKw [19]: 4.15 | inhibition of growth at 25.3 µM [44]: 48% | viability at 50 µM [45]: 83.9% | viability at 100 µM (HeLa [46]): 56.3% | logKw [27]: 3.75
